Six molecules from ChEMBL document CHEMBL4028905, “A Unique Approach to Design Potent and Selective Cyclic Adenosine Monophosphate Response Element Binding Protein, Binding Protein (CBP) Inhibitors” (J Med Chem, 2017) can be followed below.

The target in data set [1] is T1, CREB-binding protein (Homo sapiens, UniProt Q92793). In words: Inhibition of His tagged recombinant CBP (unknown origin) by TR-FRET assay. Summed up:
(§1)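 Recombinant His-tagged bromodomains purified by Ni affinity, tag removed with thrombin, checked by mass spectrometry. Assay is TR-FRET competition against a biotinylated small-molecule ligand. Normalized inhibition vs concentration fit to 4-parameter Hill equation; […] for optimization.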
Background: In TR-FRET formats the signal depends on donor and acceptor labels being close together.
Target sequence in this assay (Q92793 whole entry): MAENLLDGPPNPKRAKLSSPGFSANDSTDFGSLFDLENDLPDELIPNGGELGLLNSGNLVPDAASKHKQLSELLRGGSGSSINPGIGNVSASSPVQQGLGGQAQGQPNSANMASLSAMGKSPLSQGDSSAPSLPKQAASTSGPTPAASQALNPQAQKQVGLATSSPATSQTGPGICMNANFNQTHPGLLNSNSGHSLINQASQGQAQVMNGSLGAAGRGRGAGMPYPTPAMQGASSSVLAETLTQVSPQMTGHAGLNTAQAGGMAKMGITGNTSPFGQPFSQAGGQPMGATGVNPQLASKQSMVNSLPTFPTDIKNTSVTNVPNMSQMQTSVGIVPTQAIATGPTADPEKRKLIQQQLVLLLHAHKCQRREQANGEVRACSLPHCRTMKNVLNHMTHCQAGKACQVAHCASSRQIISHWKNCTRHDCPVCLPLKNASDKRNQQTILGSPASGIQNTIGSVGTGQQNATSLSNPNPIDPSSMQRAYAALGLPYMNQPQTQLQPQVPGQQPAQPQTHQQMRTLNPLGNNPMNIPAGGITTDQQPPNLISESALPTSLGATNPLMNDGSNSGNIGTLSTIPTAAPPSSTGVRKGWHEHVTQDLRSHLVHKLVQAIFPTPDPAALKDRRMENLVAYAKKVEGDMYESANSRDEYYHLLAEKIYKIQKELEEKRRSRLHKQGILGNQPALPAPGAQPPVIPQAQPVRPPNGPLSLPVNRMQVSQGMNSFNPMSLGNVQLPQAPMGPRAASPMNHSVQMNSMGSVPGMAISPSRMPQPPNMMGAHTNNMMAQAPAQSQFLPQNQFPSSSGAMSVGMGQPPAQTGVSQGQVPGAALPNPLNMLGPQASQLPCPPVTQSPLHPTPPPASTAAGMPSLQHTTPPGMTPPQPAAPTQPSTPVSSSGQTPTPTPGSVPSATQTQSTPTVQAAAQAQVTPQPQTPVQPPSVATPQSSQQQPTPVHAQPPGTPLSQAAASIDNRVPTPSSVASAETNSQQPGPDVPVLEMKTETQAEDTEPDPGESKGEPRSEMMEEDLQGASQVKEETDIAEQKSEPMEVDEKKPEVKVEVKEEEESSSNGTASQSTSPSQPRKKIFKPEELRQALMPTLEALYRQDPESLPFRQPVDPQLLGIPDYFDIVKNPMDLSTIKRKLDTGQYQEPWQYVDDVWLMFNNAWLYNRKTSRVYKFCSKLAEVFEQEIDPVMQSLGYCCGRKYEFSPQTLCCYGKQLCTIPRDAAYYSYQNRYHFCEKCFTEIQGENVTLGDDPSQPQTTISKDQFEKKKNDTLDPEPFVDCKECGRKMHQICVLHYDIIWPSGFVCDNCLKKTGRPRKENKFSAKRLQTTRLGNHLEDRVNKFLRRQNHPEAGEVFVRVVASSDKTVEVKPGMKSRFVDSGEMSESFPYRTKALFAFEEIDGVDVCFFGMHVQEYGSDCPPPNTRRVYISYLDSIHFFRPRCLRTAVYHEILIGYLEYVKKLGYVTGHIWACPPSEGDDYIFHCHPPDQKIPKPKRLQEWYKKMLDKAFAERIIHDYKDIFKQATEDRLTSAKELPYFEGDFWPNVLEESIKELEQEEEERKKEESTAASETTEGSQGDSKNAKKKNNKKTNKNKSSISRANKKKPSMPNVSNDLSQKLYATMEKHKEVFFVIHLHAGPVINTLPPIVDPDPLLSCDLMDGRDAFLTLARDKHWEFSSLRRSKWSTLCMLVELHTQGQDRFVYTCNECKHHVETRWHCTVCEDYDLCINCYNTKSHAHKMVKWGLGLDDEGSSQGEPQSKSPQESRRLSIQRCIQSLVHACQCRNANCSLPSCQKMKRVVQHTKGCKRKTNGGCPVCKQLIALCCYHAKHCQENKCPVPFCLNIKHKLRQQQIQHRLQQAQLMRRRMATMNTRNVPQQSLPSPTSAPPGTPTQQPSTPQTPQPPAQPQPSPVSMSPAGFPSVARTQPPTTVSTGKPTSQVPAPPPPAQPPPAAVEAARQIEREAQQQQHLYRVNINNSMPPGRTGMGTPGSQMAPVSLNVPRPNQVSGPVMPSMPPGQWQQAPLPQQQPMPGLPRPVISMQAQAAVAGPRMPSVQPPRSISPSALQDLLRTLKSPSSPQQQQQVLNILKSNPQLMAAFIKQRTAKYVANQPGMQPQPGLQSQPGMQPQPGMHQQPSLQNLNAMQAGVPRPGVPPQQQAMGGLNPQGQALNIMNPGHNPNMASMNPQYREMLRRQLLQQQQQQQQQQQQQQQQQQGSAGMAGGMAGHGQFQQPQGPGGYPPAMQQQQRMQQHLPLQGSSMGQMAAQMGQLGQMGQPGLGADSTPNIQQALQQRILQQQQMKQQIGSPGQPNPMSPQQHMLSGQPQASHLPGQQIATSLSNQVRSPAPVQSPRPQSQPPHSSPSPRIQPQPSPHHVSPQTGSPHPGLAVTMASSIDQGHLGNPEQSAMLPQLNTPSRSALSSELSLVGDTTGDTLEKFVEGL

Data set [2] has as its target Bromodomain-containing protein 4 (Homo sapiens, UniProt O60885). In words: Inhibition of His tagged recombinant BRD4 bromodomain 1 (unknown origin) by TR-FRET assay. In outline: as §1
The species entered for data set [3] is Homo sapiens. Put plainly: Selectivity ratio of IC50 for His tagged recombinant BRD4 bromodomain 1 (unknown origin) to IC50 for His tagged recombinant CBP (unknown origin).
Data set [4] is filed under the species Homo sapiens. Put plainly: Selectivity ratio of IC50 for His tagged recombinant CBP (unknown origin) to IC50 for His tagged recombinant BRD4 bromodomain 1 (unknown origin).
Data set [5] addresses CREB-binding protein/Histone acetyltransferase p300 (Homo sapiens, UniProt Q09472+Q92793). In words: Inhibition of P300/CBP in human MV4-11 cells assessed as reduction in MYC expression after 4 hrs by luminescence based assay. Format: cell-based. Summed up: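 MV-4-11 cells plated at 10,000 per well in RPMI1640 with 10% FBS and 2 mM L-glutamine. Compounds added in DMSO at a final 0.1% and incubated 4 h at 37 °C before MYC expression read-out; EC50 derived.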

Data set [6] can be described thus: Intrinsic clearance in human liver microsomes at 1 uM in presence of NADPH by LC-MS/MS analysis. The conditions noted are these: read-out: CLH. Type of data set: ADME, microsome. A general note: Liver microsomes are a subcellular fraction often used to study metabolism.
Data set [7] can be described thus: Intrinsic clearance in rat liver microsomes at 1 uM in presence of NADPH by LC-MS/MS analysis. Format: ADME, microsome. To be noted: read-out: CLH.
Data set [8] can be described thus: Intrinsic clearance in mouse liver microsomes at 1 uM in presence of NADPH by LC-MS/MS analysis. Format: ADME, microsome. To be noted: read-out: CLH.
The nature of data set [9]: Oral bioavailability in CD-1 mouse at 5 mg/kg by LC-MS/MS analysis. Type of data set: ADME, organism-based. To be noted: in vivo. Summed up:
(§2)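 Female CD-1 mice, 6–9 weeks, 20–35 g, n = 3 per route. Dosing was 1 mg/kg i.v. in PEG400/DMSO/water (35/10/55 v/v) or 5 mg/kg p.o. suspended in 0.5% methylcellulose/0.2% Tween 80. Serial tail-nick blood sampled to 24 h and diluted in K2EDTA water. Analysis by acetonitrile precipitation and LC–MS/MS (MRM, positive ESI); LLOQ 0.001 μM.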

Data set [10] addresses T2, Bromodomain-containing protein 9 (Homo sapiens, UniProt Q9H8M2).
T2 sequence (Q9H8M2 whole entry): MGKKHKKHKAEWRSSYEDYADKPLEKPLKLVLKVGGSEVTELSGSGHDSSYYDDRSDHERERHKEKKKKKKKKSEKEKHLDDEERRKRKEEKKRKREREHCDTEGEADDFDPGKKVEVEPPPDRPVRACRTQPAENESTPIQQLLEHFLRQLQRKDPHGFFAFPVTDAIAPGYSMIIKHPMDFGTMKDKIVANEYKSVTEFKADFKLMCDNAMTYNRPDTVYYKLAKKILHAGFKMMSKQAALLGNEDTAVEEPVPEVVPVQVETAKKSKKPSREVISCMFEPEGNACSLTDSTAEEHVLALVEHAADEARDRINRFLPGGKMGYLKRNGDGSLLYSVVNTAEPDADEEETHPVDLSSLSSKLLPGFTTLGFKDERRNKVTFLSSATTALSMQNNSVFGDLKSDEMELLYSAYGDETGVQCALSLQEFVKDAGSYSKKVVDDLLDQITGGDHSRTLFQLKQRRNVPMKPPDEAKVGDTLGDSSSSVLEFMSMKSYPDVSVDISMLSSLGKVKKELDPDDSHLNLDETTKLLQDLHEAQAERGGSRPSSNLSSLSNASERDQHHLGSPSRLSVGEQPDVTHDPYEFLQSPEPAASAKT
Put plainly: Binding affinity to human BRD9 (R130 to V259) expressed in bacterial cells by BromoScan assay. Format: cell-based.

Data set [11] deals with T3, Bromodomain-containing protein 7 (Homo sapiens, UniProt Q9NPI1).
T3 sequence (Q9NPI1 whole entry): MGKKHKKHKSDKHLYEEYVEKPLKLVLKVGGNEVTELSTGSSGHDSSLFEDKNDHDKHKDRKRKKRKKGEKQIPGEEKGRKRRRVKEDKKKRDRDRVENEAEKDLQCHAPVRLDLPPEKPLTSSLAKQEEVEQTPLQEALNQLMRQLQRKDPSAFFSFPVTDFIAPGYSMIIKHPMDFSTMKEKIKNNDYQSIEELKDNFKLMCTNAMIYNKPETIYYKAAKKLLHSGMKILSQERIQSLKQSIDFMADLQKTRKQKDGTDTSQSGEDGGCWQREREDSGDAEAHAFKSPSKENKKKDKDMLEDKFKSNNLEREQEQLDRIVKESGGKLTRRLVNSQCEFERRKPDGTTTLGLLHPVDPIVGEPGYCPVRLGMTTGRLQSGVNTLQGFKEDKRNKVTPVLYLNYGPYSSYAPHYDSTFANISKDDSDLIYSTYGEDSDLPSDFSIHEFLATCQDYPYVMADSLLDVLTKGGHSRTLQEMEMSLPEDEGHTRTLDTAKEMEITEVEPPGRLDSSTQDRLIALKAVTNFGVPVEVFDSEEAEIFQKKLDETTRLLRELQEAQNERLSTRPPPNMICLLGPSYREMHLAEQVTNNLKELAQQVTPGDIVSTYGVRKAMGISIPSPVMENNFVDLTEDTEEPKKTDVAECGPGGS
Put plainly: Binding affinity to human BRD7 (L125 to R254) expressed in mammalian cells by BromoScan assay. Format: cell-based.

For data set [12], the target named is T4, Transcription intermediary factor 1-alpha (Homo sapiens, UniProt O15164).
T4 sequence (O15164 whole entry): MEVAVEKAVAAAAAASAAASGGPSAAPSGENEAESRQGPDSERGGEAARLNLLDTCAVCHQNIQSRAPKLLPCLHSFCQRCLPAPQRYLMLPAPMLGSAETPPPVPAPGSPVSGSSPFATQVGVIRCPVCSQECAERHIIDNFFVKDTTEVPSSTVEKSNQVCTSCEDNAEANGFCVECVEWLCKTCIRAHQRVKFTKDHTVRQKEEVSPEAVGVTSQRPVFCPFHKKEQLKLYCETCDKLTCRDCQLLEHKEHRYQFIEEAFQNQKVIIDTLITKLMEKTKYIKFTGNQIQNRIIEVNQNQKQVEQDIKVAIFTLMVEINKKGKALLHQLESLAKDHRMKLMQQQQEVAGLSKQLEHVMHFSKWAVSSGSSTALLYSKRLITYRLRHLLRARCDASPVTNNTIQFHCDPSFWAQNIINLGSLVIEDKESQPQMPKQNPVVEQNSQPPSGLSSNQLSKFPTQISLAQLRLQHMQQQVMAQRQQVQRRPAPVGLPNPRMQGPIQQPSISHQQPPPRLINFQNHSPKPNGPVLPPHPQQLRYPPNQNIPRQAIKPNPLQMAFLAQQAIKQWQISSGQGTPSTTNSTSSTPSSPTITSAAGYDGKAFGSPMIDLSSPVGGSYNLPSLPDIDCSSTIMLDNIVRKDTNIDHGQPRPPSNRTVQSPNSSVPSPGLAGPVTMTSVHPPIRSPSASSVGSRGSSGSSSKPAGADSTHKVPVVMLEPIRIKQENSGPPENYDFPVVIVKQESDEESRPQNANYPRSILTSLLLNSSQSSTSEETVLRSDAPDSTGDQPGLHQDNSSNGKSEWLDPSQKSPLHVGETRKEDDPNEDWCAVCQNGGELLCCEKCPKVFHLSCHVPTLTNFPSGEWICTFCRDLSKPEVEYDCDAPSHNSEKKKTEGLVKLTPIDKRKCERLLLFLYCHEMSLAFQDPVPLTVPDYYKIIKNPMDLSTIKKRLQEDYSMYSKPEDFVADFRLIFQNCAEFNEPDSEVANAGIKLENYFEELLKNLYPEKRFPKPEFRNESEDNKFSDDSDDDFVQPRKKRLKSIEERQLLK
Put plainly: Binding affinity to human TRIM24 (G862 to E980) expressed in bacterial cells by BromoScan assay. Format: cell-based.

Data set [13] concerns the target Bromodomain-containing protein 3 (Homo sapiens, UniProt Q15059). In words: Binding affinity to human BRD3 bromodomain 2 (G306 to P416) expressed in bacterial cells by BromoScan assay. Format: cell-based.
For data set [14], the target named is T1, CREB-binding protein. Put plainly: Binding affinity to human CBP (R1081 to G1197) expressed in bacterial cells by BromoScan assay. Format: cell-based.
Target sequence in this assay (Q92793 2-2442 limits assumed): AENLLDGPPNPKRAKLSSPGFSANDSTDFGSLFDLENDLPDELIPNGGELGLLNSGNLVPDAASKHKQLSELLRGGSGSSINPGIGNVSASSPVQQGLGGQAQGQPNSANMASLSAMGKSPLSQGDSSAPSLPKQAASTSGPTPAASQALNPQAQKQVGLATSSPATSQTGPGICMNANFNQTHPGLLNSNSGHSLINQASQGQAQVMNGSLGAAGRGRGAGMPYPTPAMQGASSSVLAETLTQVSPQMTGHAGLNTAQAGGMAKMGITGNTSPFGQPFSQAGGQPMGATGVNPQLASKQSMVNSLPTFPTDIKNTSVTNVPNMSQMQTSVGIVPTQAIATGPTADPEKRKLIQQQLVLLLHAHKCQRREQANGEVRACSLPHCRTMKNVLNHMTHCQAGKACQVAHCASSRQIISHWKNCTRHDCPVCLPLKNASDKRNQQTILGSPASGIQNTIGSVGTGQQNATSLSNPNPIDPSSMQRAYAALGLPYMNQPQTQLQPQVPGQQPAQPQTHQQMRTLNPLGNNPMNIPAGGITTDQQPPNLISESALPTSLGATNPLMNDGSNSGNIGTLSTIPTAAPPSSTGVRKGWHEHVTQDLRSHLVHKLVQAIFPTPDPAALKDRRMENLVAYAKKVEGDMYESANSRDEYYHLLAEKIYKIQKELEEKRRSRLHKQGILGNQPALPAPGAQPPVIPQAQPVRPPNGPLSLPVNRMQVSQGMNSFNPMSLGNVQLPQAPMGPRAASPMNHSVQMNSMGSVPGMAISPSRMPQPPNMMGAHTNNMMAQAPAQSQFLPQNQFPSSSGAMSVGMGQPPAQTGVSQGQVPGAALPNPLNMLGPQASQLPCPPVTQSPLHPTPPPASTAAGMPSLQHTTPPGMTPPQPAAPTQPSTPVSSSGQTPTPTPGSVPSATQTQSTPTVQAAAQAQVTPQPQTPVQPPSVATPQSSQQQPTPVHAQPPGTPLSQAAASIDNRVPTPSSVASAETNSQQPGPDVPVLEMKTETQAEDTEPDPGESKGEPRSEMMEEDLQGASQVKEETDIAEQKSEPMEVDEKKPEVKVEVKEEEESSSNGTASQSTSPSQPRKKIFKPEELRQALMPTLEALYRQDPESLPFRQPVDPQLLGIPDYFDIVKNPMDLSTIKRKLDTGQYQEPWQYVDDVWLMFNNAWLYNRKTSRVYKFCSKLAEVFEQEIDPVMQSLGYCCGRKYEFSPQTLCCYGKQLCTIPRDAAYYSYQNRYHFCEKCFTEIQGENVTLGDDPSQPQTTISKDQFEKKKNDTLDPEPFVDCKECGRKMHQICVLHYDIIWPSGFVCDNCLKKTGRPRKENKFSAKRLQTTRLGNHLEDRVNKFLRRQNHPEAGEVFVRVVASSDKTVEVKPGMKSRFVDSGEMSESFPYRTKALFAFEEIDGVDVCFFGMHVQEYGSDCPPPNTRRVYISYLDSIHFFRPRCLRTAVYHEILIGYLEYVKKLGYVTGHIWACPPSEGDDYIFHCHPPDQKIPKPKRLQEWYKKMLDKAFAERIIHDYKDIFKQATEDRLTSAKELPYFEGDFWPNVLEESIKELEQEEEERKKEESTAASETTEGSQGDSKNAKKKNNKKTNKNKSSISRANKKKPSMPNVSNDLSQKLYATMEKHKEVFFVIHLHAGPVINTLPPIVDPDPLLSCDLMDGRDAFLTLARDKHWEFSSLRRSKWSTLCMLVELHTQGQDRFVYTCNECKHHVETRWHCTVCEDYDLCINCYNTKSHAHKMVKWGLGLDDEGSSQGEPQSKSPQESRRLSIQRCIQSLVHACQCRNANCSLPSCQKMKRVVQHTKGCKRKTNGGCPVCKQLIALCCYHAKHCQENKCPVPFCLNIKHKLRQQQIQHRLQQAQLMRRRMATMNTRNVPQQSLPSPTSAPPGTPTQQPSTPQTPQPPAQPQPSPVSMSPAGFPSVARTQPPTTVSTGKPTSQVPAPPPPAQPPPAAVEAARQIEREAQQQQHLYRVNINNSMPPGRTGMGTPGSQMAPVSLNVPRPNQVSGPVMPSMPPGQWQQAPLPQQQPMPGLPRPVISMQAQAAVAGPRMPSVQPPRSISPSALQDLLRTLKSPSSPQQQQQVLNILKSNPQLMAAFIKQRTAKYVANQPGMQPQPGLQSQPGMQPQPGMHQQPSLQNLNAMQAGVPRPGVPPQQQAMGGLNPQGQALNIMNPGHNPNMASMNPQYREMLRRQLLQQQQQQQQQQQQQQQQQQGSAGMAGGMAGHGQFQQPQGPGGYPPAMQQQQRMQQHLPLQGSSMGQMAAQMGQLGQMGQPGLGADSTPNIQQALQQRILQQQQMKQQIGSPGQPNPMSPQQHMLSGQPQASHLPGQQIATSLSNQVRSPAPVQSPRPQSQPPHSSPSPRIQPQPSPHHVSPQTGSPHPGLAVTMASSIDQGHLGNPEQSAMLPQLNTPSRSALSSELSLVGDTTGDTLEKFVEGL
In data set [15] the target is Histone acetyltransferase p300 (Homo sapiens) (UniProt Q09472). Put plainly: Binding affinity to human P300 (A1040 to G1161) expressed in bacterial cells by BromoScan assay. Type of data set: cell-based.
A short description of data set [16]: Total clearance in CD-1 mouse at 1 mg/kg, iv or 5 mg/kg, po by LC-MS/MS analysis. Type of data set: ADME, organism-based. To be noted: in vivo. In outline: as §2
Data set [17] in a line: Volume of distribution at steady state in CD-1 mouse at 1 mg/kg, iv or 5 mg/kg, po by LC-MS/MS analysis. Format: ADME, organism-based. The conditions noted are these: in vivo, read-out: Vdss. Summed up: as §2
The nature of data set [18]: Half life in CD-1 mouse at 1 mg/kg, iv by LC-MS/MS analysis. Format: ADME, organism-based. The conditions noted are these: in vivo. Summed up:
as §2

For data set [19], the target named is T1, CREB-binding protein. In words: Inhibition of His tagged recombinant CBP (unknown origin) at 50 uM by HTS assay. Summed up:
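HTS TR-FRET competition of biotinylated ligand binding to recombinant His-tagged CBP bromodomain (tag thrombin-cleaved after Ni affinity). Highest concentration tested 50 μM. IC50 from 4-parameter Hill fit of normalized inhibition, reported as geometric mean of 2–8 replicates.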
Target sequence in this assay (Q92793 2-2442 limits assumed): as above

The target in data set [20] is T2, Bromodomain-containing protein 9. In words: Inhibition of His tagged recombinant BRD9 (unknown origin) by TR-FRET assay. In outline: as §1
For data set [21], the target named is Chromatin remodeling regulator CECR2 (Homo sapiens, UniProt Q9BXF3). In words: Inhibition of His tagged recombinant CECR2 (unknown origin) by TR-FRET assay. In outline:
as §1

Activity calls are given as the source filed them.

Usually IC50 stands for the concentration that gives 50% inhibition. `Cc1ccc(S(=O)(=O)Nc2ccc3c(c2)CCC(=O)N3C)s1`: the IC50 in [1] came to 23 µM; in data set [2], 5.2 µM. Further, the Ratio IC50 was 0.23 in data set [3] and 4.4 in data set [4].
What is called EC50 is the concentration at which the effect is half-maximal. A word on the bioavailability: it is the share of a dose that reaches the circulation, judged against a reference dose that is usually intravenous. The Kd is the equilibrium constant for the complex coming apart. A low value points to a tighter complex. For orientation: half-life means the time needed for the level to fall by half in the phase considered. The low end stands for fast loss, the high end for slow loss. Take `CNC(=O)c1c[nH]c2c(C(C)C)nc(N3CCCc4cc(-c5cnn(C)c5)c(C(F)F)cc43)cc12`: the results for the concentration for half-maximal inhibition (IC50) in data set [1] and in data set [2] were 0.0022 µM and 2.3 µM, respectively. Also, the Ratio IC50 in data set [3] came out at 1050. In [5], the EC50 came to 0.053 µM. The CLint scaled at 1 µM came to 13 mL/min/kg in [6], 25 mL/min/kg in [7] and 50 mL/min/kg in [8]. Also, the bioavailability in data set [9] was found to be 52%. Moreover, the Kd in data set [10], in data set [11], in [12] and in data set [13] was above 10 µM each time. For the same molecule, the result in data set [14] and in [15] was Active. This molecule also yielded a clearance in data set [16] of 18.2 mL/min/kg. Also, the Vd in data set [17] worked out at 1.9 L/kg. The molecule also gave a half-life in data set [18] of 1.3 h.
Consider `COC(=O)c1c[nH]c2ccccc12`, for which the IC50 in data set [1] is 99 µM; in [2], above 100 µM. Further, the Ratio IC50 in data set [3] was above 1. Also, in data set [19], the inhibition entry was “Active”.
In the case of `Cn1c(=O)sc2cc(N)ccc21`, the IC50 in data set [1] and in data set [2] was above 100 µM throughout. Moreover, in [19], the inhibition result is “Active”.
In the case of `C[C@@H]1CC(=O)Nc2cccc(N3CCCc4cc(-c5cnn(C)c5)c(C(F)F)cc43)c2N1`, the IC50 is 0.0034 µM in data set [1], 4.5 µM in data set [2], above 20 µM in data set [20] and above 20 µM in data set [21]. The Ratio IC50 in data set [3] turned out to be 1300.
For the molecule `CNC(=O)c1c[nH]c2ccc(N3CCCc4cc(-c5cnn(C)c5)c(C(F)F)cc43)cc12`, the IC50 came out at 0.0095 µM in [1] and 12 µM in [2]. The Ratio IC50 in [3] amounted to 1300. Moreover, the EC50 in data set [5] turned out to be 2.2 µM. For the same molecule, the CLint scaled at 1 µM in [6] turned out to be 13 mL/min/kg; in [7], 20 mL/min/kg; in [8] it was 47 mL/min/kg.
